Laboratory results: ChEMBL document CHEMBL1148788 (J Med Chem, 2007)
Where “and” joins values, the source holds several entries; their conditions need not be identical. Identical values can stand only once. Calls of active or inactive are those of the source. No cut-off for these calls is given here.

Legend:
[1] = molecular target: T1, Neuronal acetylcholine receptor subunit alpha-7 (Homo sapiens, UniProt P36544); assay: Antagonist activity at human alpha-7 nAChR in tsA201 cells coexpressed with Ric3 by FMP assay; assay type: functional, cell-based
Target sequence in this assay (P36544 whole entry): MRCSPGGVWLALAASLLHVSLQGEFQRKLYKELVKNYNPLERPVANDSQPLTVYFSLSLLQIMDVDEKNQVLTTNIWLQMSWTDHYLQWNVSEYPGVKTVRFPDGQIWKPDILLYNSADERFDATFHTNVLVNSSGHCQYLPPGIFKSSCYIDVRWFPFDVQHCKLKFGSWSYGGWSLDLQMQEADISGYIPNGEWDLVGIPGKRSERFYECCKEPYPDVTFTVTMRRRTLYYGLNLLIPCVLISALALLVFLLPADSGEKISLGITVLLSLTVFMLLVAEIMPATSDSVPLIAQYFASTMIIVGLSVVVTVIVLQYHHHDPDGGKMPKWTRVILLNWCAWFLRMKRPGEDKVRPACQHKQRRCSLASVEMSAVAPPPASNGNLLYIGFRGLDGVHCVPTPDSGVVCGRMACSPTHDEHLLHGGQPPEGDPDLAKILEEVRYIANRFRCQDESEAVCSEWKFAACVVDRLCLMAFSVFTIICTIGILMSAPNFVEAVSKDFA

[2] = molecular target: T2, 5-hydroxytryptamine receptor 3A (Homo sapiens, UniProt P46098); assay: Displacement of [3H]GR65630 from human 5HT3A receptor in HEK293 cells; assay type: cell-based
T2 sequence (P46098 whole entry): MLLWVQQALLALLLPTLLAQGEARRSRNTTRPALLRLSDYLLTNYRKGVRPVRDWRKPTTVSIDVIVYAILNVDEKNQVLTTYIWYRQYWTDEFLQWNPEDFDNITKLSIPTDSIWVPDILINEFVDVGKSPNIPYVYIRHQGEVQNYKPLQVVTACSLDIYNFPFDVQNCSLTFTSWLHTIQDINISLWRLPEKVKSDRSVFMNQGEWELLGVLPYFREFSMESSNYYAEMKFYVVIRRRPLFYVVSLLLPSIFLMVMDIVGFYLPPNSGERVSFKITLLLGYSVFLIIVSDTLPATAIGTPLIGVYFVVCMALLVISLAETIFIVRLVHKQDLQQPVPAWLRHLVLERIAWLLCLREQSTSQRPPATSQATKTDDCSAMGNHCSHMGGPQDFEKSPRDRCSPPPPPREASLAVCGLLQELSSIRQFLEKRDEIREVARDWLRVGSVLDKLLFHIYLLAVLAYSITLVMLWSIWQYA

[3] = Antagonist activity at human alpha7nAChR Y93A mutant co-expressed with human Ric3 in tsA201 cells by FMP assay; assay type: functional, cell-based
[4] = Displacement of [3H]methyllycaconitine from chimeric alpha7nAChR Y195A mutant/5HT3A receptor in tsA201 cells; assay type: cell-based, Homo sapiens
Summary of the method: (§1)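 tsA-201 cells transiently transfected with 4 µg WT or mutant α7/5-HT3A chimera and assayed 2 days later. Membranes washed twice at 50000g in 50 mM Tris-HCl pH 7.2. Incubated with 0.5 nM [3H]MLA and compound for 2.5 h at room temperature with shaking; nonspecific binding with 5 mM (S)-nicotine. PEI-soaked GF/C filtration, scintillation counting. Ki derived; duplicate, 3–7 experiments.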

[5] = molecular target: T1, Neuronal acetylcholine receptor subunit alpha-7; assay: Displacement of [3H]methyllycaconitine from alpha7 nAChR in tsA201 cells co-expressed with Ric3; assay type: cell-based
Target sequence in this assay (P36544 whole entry): as the sequence (P36544 whole entry) above

[6] = molecular target: T1, Neuronal acetylcholine receptor subunit alpha-7; assay: Displacement of [3H]methyllycaconitine from chimeric alpha7nAChR/5HT3A in tsA201 cells; assay type: cell-based
Target sequence in this assay (P36544 23-502 limits assumed): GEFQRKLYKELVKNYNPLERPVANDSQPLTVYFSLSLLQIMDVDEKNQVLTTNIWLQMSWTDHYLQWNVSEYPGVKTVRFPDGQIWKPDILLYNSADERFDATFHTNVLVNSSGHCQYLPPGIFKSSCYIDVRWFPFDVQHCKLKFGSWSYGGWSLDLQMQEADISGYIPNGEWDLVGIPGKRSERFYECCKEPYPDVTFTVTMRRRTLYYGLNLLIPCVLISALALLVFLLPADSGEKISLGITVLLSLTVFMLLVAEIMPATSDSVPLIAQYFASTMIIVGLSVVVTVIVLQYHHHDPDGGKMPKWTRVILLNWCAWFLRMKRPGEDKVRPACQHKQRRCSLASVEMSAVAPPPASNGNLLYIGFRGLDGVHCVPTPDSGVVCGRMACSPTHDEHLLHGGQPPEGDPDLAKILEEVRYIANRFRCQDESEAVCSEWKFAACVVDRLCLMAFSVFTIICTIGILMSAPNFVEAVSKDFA

[7] = tested on: tsA201; assay: Displacement of [3H]methyllycaconitine from chimeric alpha-7nAChR W149Y mutant/5HT3A receptor W149Y mutant in tsA201 cells; assay type: cell-based; details: Homo sapiens; summary of the method: as §1
[8] = Displacement of [3H]methyllycaconitine from chimeric alpha7nAChR K145A mutant/5HT3A receptor in tsA201 cells; assay type: cell-based, Homo sapiens; summary of the method: as §1
[9] = molecular target: T1, Neuronal acetylcholine receptor subunit alpha-7; assay: Displacement of [3H]methyllycaconitine from human alpha-7 in tsA201 cells coexpressed with 5HT3A receptor; assay type: cell-based
Target sequence in this assay (P36544 whole entry): as the sequence (P36544 whole entry) above

[10] = molecular target: T1, Neuronal acetylcholine receptor subunit alpha-7
Target sequence in this assay (P36544 whole entry): as above

[11] = Displacement of [3H]methyllycaconitine from chimeric alpha-7nAChR S150A mutant/5HT3A receptor in tsA201 cells; assay type: cell-based, Homo sapiens; summary of the method: as §1
[12] = cells; assay type: functional, cell-based; details: Homo sapiens, HEK293
[13] = Displacement of [3H]methyllycaconitine from chimeric alpha-7nAChR N107A mutant/5HT3A receptor in tsA201 cells; assay type: cell-based, Homo sapiens; summary of the method: as §1
[14] = molecular target: T3, Glycine receptor subunit alpha-1 (Homo sapiens, UniProt P23415); assay: Antagonist activity at human glycine alpha-1 receptor in HEK293 cells by FMP assay; assay type: functional, cell-based
T3 sequence (P23415 whole entry): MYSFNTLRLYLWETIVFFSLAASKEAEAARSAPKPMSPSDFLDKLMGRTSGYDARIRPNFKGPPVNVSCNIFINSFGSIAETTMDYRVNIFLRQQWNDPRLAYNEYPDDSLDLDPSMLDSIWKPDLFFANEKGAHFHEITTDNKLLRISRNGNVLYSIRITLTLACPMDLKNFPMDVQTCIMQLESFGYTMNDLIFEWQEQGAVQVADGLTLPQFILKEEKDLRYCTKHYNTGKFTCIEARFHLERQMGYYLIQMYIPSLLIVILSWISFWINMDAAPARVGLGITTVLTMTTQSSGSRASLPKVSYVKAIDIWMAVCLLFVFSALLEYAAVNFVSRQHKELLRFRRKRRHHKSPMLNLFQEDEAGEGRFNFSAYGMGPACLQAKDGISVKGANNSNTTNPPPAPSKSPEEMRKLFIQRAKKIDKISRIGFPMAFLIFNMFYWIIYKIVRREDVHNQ

[15] = tested on: tsA201; assay: Displacement of [3H]methyllycaconitine from chimeric alpha-7nAChR Y93A mutant/5HT3A receptor in tsA201 cells; assay type: cell-based; details: Homo sapiens; summary of the method: as §1
[16] = tested on: tsA201; assay: Displacement of [3H]methyllycaconitine from chimeric alpha-7nAChR W55A/Y195A mutant /5HT3A receptor in tsA201 cells; assay type: cell-based; details: Homo sapiens; summary of the method: as §1
[17] = Displacement of [3H]methyllycaconitine from chimeric alpha-7nAChR K145R mutant /5HT3A receptor in tsA201 cells; assay type: cell-based, Homo sapiens; summary of the method: as §1
[18] = Displacement of [3H]methyllycaconitine from chimeric alpha-7nAChR D197A mutant/5HT3A receptor in tsA201 cells; assay type: cell-based, Homo sapiens; summary of the method: as §1
[19] = molecular target: Neuronal acetylcholine receptor; alpha4/beta2 (Rattus norvegicus, UniProt P09483+P12390); assay: Displacement of [3H]epibatidine from rat recombinant alpha-4-beta-2 nAChR in HEK293 cell line; assay type: cell-based
[20] = Displacement of [3H]methyllycaconitine from chimeric alpha-7nAChR Y195F mutant/5HT3A receptor in tsA201 cells; assay type: cell-based, Homo sapiens; summary of the method: as §1
[21] = Displacement of [3H]methyllycaconitine from chimeric alpha7nAChR R79A mutant/5HT3A receptor R79A mutant in tsA201 cells; assay type: cell-based, Homo sapiens; summary of the method: as §1
[22] = Antagonist activity at human alpha7 nAChR W149Y mutant co-expressed with human Ric3 in tsA201 cells by FMP assay; assay type: functional, cell-based
[23] = molecular target: T2, 5-hydroxytryptamine receptor 3A; assay: Antagonist activity at human 5HT3A receptor expressed in HEK293 cells by FMP assay; assay type: functional, cell-based; details: read-out: IC50
[24] = Antagonist activity at human alpha-7 nAChR Y195A mutant coexpressed with human Ric3 in tsA201 cells by FMP assay; assay type: functional, cell-based
[25] = molecular target: Neuronal acetylcholine receptor; alpha4/beta4 (Rattus norvegicus, UniProt P09483+P12392); assay: Displacement of [3H]epibatidine from recombinant rat alpha-4-beta-4 nAChr in HEK293 cell line; assay type: cell-based
[26] = Displacement of [3H]methyllycaconitine from chimeric alpha-7nAChR S148A mutant /5HT3A receptor in tsA201 cells; assay type: cell-based, Homo sapiens; summary of the method: as §1
[27] = Displacement of [3H]methyllycaconitine from chimeric alpha-7nAChR W55A mutant /5HT3A receptor in tsA201 cells; assay type: cell-based, Homo sapiens; summary of the method: as §1
[28] = tested on: tsA201; assay: Displacement of [3H]methyllycaconitine from chimeric alpha-7nAChR W149A mutant/5HT3A receptor in tsA201 cells; assay type: cell-based; details: Homo sapiens; summary of the method: as §1
[29] = Displacement of [3H]methyllycaconitine from chimeric alpha7nAChR W55Y mutant/5HT3A receptor in tsA201 cells; assay type: cell-based, Homo sapiens; summary of the method: as §1
[30] = Displacement of [3H]methyllycaconitine from chimeric alpha-7nAChR Y168A mutant/5HT3A receptor in tsA201 cells; assay type: cell-based, Homo sapiens; summary of the method: as §1
[31] = Antagonist activity at human alpha-7 nAChR Y188A mutant coexpressed with human Ric3 in tsA201 cells by FMP assay; assay type: functional, cell-based
[32] = molecular target: T4, Neuronal acetylcholine receptor; alpha3/beta4 (Rattus norvegicus, UniProt P04757+P12392); assay: Displacement of [3H]epibatidine from recombinant rat alpha-3-beta-4 nAChr in HEK293 cell line; assay type: cell-based
[33] = tested on: tsA201; assay: Displacement of [3H]methyllycaconitine from chimeric alpha-7nAChR Y188A mutant/5-HT3A receptor in tsA201 cells; assay type: cell-based; details: Homo sapiens; summary of the method: as §1
[34] = molecular target: T4, Neuronal acetylcholine receptor; alpha3/beta4; assay: Antagonist activity at rat alpha3beta4 nAChR expressed in HEK293 cells by FMP assay; assay type: functional, cell-based, Homo sapiens; details: read-out: IC50

T4 sequence (P04757 whole entry): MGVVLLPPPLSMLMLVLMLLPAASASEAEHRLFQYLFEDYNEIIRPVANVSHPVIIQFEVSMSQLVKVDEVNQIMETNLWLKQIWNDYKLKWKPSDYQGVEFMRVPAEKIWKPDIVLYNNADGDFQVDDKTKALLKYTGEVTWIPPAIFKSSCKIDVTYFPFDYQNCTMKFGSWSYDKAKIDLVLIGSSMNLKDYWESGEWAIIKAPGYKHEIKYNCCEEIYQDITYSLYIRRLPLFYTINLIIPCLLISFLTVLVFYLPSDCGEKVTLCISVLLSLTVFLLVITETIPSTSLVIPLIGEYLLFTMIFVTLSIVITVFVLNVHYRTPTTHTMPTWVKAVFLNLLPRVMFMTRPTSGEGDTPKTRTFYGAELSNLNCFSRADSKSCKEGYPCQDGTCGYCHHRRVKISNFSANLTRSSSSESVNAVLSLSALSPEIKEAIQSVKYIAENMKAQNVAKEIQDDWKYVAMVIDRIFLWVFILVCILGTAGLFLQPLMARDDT
T4 sequence (P12392 whole entry): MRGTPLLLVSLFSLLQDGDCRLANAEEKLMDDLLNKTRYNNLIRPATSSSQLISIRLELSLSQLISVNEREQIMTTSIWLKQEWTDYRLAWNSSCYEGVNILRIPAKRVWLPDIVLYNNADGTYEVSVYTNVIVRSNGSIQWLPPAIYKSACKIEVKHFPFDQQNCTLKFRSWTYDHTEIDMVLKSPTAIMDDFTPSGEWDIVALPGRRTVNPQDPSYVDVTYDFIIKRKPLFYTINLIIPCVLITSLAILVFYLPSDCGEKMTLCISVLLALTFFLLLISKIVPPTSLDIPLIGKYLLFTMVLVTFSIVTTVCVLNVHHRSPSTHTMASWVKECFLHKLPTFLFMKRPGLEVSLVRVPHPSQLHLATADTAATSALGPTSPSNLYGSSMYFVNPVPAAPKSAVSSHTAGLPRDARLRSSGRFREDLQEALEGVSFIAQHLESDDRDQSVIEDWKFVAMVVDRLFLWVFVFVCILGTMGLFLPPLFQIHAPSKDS
Chain of Neuronal acetylcholine receptor; alpha4/beta2 (P09483 whole entry): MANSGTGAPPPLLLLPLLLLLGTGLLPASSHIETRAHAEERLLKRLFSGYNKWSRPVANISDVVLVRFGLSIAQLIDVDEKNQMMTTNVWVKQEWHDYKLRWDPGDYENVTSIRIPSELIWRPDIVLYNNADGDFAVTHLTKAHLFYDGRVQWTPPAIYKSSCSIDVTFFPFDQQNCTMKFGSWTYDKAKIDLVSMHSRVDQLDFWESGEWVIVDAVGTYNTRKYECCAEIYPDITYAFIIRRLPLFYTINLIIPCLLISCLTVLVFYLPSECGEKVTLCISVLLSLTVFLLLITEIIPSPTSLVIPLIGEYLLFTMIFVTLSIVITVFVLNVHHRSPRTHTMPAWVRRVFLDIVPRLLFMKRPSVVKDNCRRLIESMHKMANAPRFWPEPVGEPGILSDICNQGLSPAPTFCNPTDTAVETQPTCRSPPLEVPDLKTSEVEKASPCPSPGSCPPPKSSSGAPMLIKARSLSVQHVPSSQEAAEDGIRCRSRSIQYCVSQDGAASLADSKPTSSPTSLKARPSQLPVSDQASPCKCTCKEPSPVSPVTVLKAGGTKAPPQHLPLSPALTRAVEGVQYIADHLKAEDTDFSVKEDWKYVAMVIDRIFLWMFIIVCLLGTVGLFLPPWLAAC
Chain of Neuronal acetylcholine receptor; alpha4/beta2 (P12390 whole entry): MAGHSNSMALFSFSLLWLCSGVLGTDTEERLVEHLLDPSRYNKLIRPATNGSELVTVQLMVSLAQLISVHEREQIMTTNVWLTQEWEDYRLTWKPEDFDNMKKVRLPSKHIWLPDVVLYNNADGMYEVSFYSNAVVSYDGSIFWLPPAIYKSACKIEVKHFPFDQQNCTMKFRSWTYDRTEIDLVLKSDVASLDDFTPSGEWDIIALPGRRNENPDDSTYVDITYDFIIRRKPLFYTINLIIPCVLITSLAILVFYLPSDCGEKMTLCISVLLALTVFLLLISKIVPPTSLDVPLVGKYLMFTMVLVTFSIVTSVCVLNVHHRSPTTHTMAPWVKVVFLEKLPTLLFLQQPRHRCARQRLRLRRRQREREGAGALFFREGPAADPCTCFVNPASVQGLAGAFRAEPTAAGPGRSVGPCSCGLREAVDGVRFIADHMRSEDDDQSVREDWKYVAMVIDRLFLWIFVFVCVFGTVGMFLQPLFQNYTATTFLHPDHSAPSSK
Chain of Neuronal acetylcholine receptor; alpha4/beta4 (P09483 whole entry): as the sequence (P09483 whole entry) above
Chain of Neuronal acetylcholine receptor; alpha4/beta4 (P12392 whole entry): as the sequence (P12392 whole entry) above

C[N+]12CC[C@@H]3[C@@H]4/C(=C\N5c6ccccc6[C@@]67CC[N+]8(C)CC9=CCO[C@H]([C@@H]([C@H]56)[C@H]9C[C@@H]78)N4c4ccccc4)[C@@H](C[C@@H]31)/C(=C\CO)C2.[I-].[I-] (stereo partly drawn)
IC50 ([1]; read-out: IC50): 2100 nM | IC50 ([1]; read-out: pIC50 (converted)): 2090 nM | Ki [2]: 5900 nM | IC50 ([3]; read-out: IC50): 6600 nM | IC50 ([3]; read-out: pIC50 (converted)): 6610 nM | Ki [4]: 6200 nM | pKi [4]: 5.21 | Ki ([5]; read-out: Ki): 620 nM | Ki ([5]; read-out: pKi (converted)): 631 nM | Ki [6]: 970 nM | pKi [6]: 6.01 | Activity [7]: inactive | Ki [8]: 890 nM | pKi [8]: 6.05 | Ki ([9]; read-out: Ki): 980 nM | Ki ([9]; read-out: pKi (converted)): 1000 nM | IC50 [10]: 1400 nM and 1380 nM | Ki [11]: 720 nM | pKi [11]: 6.14 | IC50 ([12]; read-out: IC50): > 100000 nM | IC50 ([12]; read-out: pIC50 (converted)): > 100000 nM | Ki [13]: 1300 nM | pKi [13]: 5.87 | IC50 [14]: > 100000 nM | pIC50 ([14]; hek293): < 4 | Activity [15]: inactive | Activity [16]: inactive | Ki [17]: 740 nM | pKi [17]: 6.13 | Ki [18]: 2200 nM | pKi [18]: 5.66 | pKi ([19]; hek293): < 4 | Ki ([19]; read-out: Ki): > 100000 nM | Ki [20]: 1300 nM | pKi [20]: 5.9 | Ki [21]: 1400 nM | pKi [21]: 5.86 | IC50 ([22]; read-out: IC50): 8900 nM | IC50 ([22]; read-out: pIC50 (converted)): 8910 nM | IC50 [23]: 4200 nM | IC50 ([24]; read-out: IC50): 7100 nM | IC50 ([24]; read-out: pIC50 (converted)): 7080 nM | Ki [25]: > 100000 nM | pKi ([25]; hek293): < 4 | Ki [26]: 1000 nM | pKi [26]: 5.98 | Ki [27]: 3100 nM | pKi [27]: 5.51 | Activity [28]: inactive | Ki [29]: 690 nM | pKi [29]: 6.16 | Ki [30]: 1300 nM | pKi [30]: 5.89 | IC50 ([31]; read-out: IC50): 4700 nM | IC50 ([31]; read-out: pIC50 (converted)): 4680 nM | Ki [32]: 30000 nM | Activity [33]: inactive | IC50 [34]: 30000 nM
